The test system of series [1] is Escherichia coli. The experiment in a line: Antibacterial activity against Escherichia coli ATCC 25922 measured after 24 hrs. The settings on record: ATCC 25922, 24 h. Type of series: functional. In a few lines:
(§1)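 Broth microdilution adapted from NCCLS. Mid-log bacteria were diluted in MHB to a final (0.5–1) × 10^5 CFU mL−1. Peptides were serially diluted in 0.2% BSA and mixed with an equal volume of cells. After 24 h at 37 °C, MIC was read at A492 as the lowest concentration inhibiting 95% of growth. At least three independent experiments, each with three technical replicates.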

For series [2], the system named is Staphylococcus epidermidis. The experiment in a line: Antibacterial activity against Staphylococcus epidermidis ATCC 12228 measured after 24 hrs. The class given is functional. The settings on record: ATCC 12228, 24 h. Put shortly:
as §1

Series [3] concerns Escherichia coli. The experiment in a line: Antibacterial activity against Escherichia coli ATCC 25922 measured after 18 to 24 hrs in presence of FeCl3. Type of series: functional.
The test system of the next series is Candida tropicalis. Nature of the series: Antifungal activity against Candida tropicalis cgmcc2.1975 measured after 48 hrs by broth microdilution method. Type of series: functional. The settings on record: cgmcc2.1975, 48 h. Put shortly:
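Modified CLSI M27-A2 microdilution. Yeast colonies were diluted in MOPS-buffered RPMI 1640 to a final (0.5–1) × 10^3 CFU mL−1 and mixed with an equal volume of peptide serially diluted in 0.2% BSA. After 48 h at 28 °C, MIC was read at A492 as the lowest concentration inhibiting 95% of growth. At least three independent experiments, each with three technical replicates.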

In series [4] the test system is Candida albicans. Nature of the series: Antifungal activity against Candida albicans cgmcc2.2086 measured after 48 hrs in presence of NH4Cl by broth microdilution method. Type of series: functional. The settings on record: cgmcc2.2086, 48 h. Background: In broth dilution the organism is exposed to a series of concentrations in liquid medium.
The next series deals with Salmonella typhimurium. Nature of the series: Bactericidal activity against Salmonella typhimurium ATCC 14028 incubated for 24 hrs followed by replating on agar plate and measured after overnight incubation. The class given is functional, Salmonella enterica subsp. enterica serovar Typhimurium. The settings on record: Salmonella enterica, ATCC 14028, 24 h; read-out: MBC>99.9. Put shortly: (§2)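 Mid-log bacteria diluted in MHB to (0.5–1) × 10^5 CFU/mL and mixed 1:1 with peptide serially diluted in 0.2% BSA. After 24 h at 37 °C, 50 μL of each mixture was plated on agar and incubated overnight. MBC taken as the lowest concentration killing >99.9% of cells. At least three independent experiments, each with three technical replicates.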

Series [5] has as its system Staphylococcus aureus. Nature of the series: Antibacterial activity against Staphylococcus aureus ATCC 29213 measured after 18 to 24 hrs in presence of FeCl3. The class given is functional.
Series [6] deals with Escherichia coli. The experiment in a line: Antibacterial activity against Escherichia coli K88 measured after 24 hrs. Type of series: functional. The conditions noted are these: K88, 24 h. In a few lines:
as §1

Series [7] relates to Staphylococcus aureus. The experiment in a line: Antibacterial activity against Staphylococcus aureus ATCC 29213 measured after 18 to 24 hrs in presence of NaCl. The class given is functional.
Series [8] concerns Escherichia coli. Nature of the series: Bactericidal activity against Escherichia coli K99 incubated for 24 hrs followed by replating on agar plate and measured after overnight incubation. Type of series: functional. The settings on record: K99, 24 h, read-out: MBC>99.9. In a few lines: as §2
The nature of series [9]: Therapeutic index, ratio of MHC10 for hemolytic activity in human RBC to MIC95 against methicillin-resistant Staphylococcus aureus ATCC 43300. The class given is toxicity. The settings on record: human red blood cells (erythrocytes), read-out: TI. In a few lines: (§3)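 Therapeutic index = MHC divided by MIC. MHC is the lowest concentration giving >10% lysis of human RBC (1 h, 37 °C, 1-128 µM, A576). MIC is 95% growth inhibition by broth microdilution: bacteria in MHB 24 h at 37 °C; Candida in MOPS-buffered RPMI 1640 at (0.5–1) × 10^3 CFU mL−1, 48 h at 28 °C.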

For series [10], the system named is Candida albicans. Nature of the series: Fungicidal activity against Candida albicans cgmcc2.2086 incubated for 48 hrs followed by replating on YM agar plate and measured after 48 hrs. The class given is functional. Put shortly: (§4)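 Yeast diluted in MOPS-buffered RPMI 1640 to (0.5–1) × 10^3 CFU/mL (CLSI M27-A2, modified) and mixed 1:1 with peptide serially diluted in 0.2% BSA. After 48 h at 28 °C, 50 μL per well was plated on YM agar and incubated 48 h at 28 °C. MFC taken as the lowest concentration killing ≥99.9% of cells. Three or more independent experiments, triplicate wells.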

A short description of series [11]: Conformational stability in sodium dodecyl sulfate assessed as beta-sheet conformation by measuring absorption spectra at maximum dichroic band at 35 uM by CD spectra analysis. The class given is physicochemical. In a few lines: (§5)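 CD spectra from 190 to 250 nm of peptide at 35 μM in 10 mM PBS, 30 mM SDS micelles or 50% TFE, recorded in a 1.0-mm quartz cell. Ellipticity was converted to mean residue ellipticity. Three independent scans, each averaged over more than 3 runs.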

The nature of series [12]: Therapeutic index, ratio of MHC10 for hemolytic activity in human RBC to MIC95 against Escherichia coli ATCC 25922. The class given is toxicity. The conditions noted are these: human red blood cells (erythrocytes), pooled result: one value given for 9 cell lines, strains, targets or settings, read-out: TI. In a few lines:
as §3

A short description of series [13]: Therapeutic index, ratio of MHC10 for hemolytic activity in human RBC to MIC95 against Candida albicans cgmcc2.2086. The class given is toxicity. The settings on record: human red blood cells (erythrocytes), read-out: TI. Put shortly: as §3
A short description of series [14]: Conformational stability in sodium dodecyl sulfate assessed as beta-sheet conformation by measuring absorption spectra at minimum dichroic band at 35 uM by CD spectra analysis. The class given is physicochemical. In a few lines:
as §5

Series [15] in a line: Conformational stability in 50% trifluoro-ethyl alcohol assessed as alpha-helical structural propensity by measuring absorption spectra at minimum dichroic band at 35 uM by CD spectra analysis. Type of series: physicochemical. Put shortly: as §5
For a further series, the system named is Candida parapsilosis. The experiment in a line: Fungicidal activity against Candida parapsilosis cgmcc2.3989 incubated for 48 hrs followed by replating on YM agar plate and measured after 48 hrs. The class given is functional. Put shortly: as §4

In brackets after ≈: the same amount, converted by molar mass.

For the compound `CC(C)(O/N=C(\C(=O)N[C@@H]1C(=O)N2C(C(=O)[O-])=C(C[n+]3ccccc3)CS[C@H]12)c1csc(N)n1)C(=O)O` [CEFTAZIDIME], the MIC95 was 2 µM (≈ 1.09 µg/mL) in the series on Escherichia coli [1]; 16 µM (≈ 8.75 µg/mL) in series [2]; 2 µM in the series on Escherichia coli [3]; over 128 µM in the series with Candida tropicalis; over 128 µM with Candida albicans [4]; 16 µM in the series on Staphylococcus aureus [5]. Moreover, the values for the MIC95 in the series on Escherichia coli [6] and in the series with Staphylococcus aureus [7] were 1 µM (≈ 0.547 µg/mL) and 16 µM, respectively. Further, the MBC in the series on Salmonella typhimurium and in the series on Escherichia coli [8] was 1 µM (≈ 0.547 µg/mL) in each case.
On to H-AARIILRARFR-NH2, for which the MIC95 in the series on Escherichia coli [1] worked out at 4 µM; in series [2], 2 µM; in the series on Escherichia coli [3], 4 µM; against Candida tropicalis, 4 µM; in the series with Candida albicans [4], 16 µM; in the series on Staphylococcus aureus [5], 4 µM. Besides, the MIC95 is 2 µM with Escherichia coli [6] and over 128 µM with Staphylococcus aureus [7]. In addition, the figures for the selectivity ratio in [9], in series [12] and in [13] were 90.5, 69.1 and 25.4, respectively. Further, the “MFC<=99.9” value in the series on Candida albicans [10] amounted to 32 µM; against Candida parapsilosis it was 16 µM. Besides, the “Wavelength of maximum dichroic band” value in series [11] worked out at 200 nm. The minimum bactericidal concentration (MBC) in the series on Salmonella typhimurium and in the series on Escherichia coli [8] was 4 µM in each case. The Activity in series [14] was 216 to 220 nm; in series [15], 208 to 222 nm.
On to H-AARIILRFRFR-NH2, for which the MIC95 against Escherichia coli [1] came out at 8 µM; in series [2] it was 2 µM; in the series on Escherichia coli [3], 16 µM; in the series on Candida tropicalis, 4 µM; with Candida albicans [4], 4 µM; in the series with Staphylococcus aureus [5], 4 µM. Moreover, the MIC95 against Escherichia coli [6] stood at 4 µM; in the series on Staphylococcus aureus [7], 32 µM. Moreover, the values for the selectivity ratio in series [9], in series [12] and in [13] were 128, 43.5 and 50.8, respectively. Also, the “MFC<=99.9” value in the series on Candida albicans [10] was determined as 16 µM; against Candida parapsilosis, 8 µM. In series [11], the “Wavelength of maximum dichroic band” value came to 200 nm. The MBC (as a rule, the lowest tested concentration that kills the bacteria rather than only halting them) in the series on Salmonella typhimurium amounted to 8 µM; in the series with Escherichia coli [8], 4 µM. The Activity lay in the range of 216 to 220 nm in series [14] and 208 to 222 nm in [15].
Take H-AARIILRIRFR-NH2: the MIC95 in the series with Escherichia coli [1] was 4 µM; in [2], 2 µM; in the series on Escherichia coli [3], 4 µM; with Candida tropicalis, 4 µM; with Candida albicans [4] it was 8 µM; in the series on Staphylococcus aureus [5], 2 µM. Moreover, the results for the MIC95 against Escherichia coli [6] and in the series with Staphylococcus aureus [7] were 2 µM and 8 µM, respectively. Besides, the selectivity ratio was found to be 64 in series [9], 37.3 in [12] and 25.4 in series [13]. For the same compound, the “MFC<=99.9” value in the series on Candida albicans [10] and in the series on Candida parapsilosis was 8 µM each time. Further, the “Wavelength of maximum dichroic band” value in series [11] came out at 200 nm. Moreover, the MBC in the series with Salmonella typhimurium and with Escherichia coli [8] was 4 µM in each case. Also, the Activity in series [14] was 216 to 220 nm; in [15], 208 to 222 nm.
For H-AARIILRLRFR-NH2, the MIC95 with Escherichia coli [1] was 4 µM; in series [2], 2 µM; in the series on Escherichia coli [3] it was 8 µM; in the series on Candida tropicalis, 4 µM; with Candida albicans [4], 8 µM; in the series on Staphylococcus aureus [5], 4 µM. Also, the MIC95 against Escherichia coli [6] amounted to 4 µM; in the series on Staphylococcus aureus [7], 16 µM. Further, the results for the selectivity ratio in series [9], in series [12] and in [13] were 128, 64 and 50.8, respectively. In addition, the “MFC<=99.9” value was 16 µM in the series with Candida albicans [10] and 8 µM in the series with Candida parapsilosis. In addition, the “Wavelength of maximum dichroic band” value in [11] is given as 200 nm. In addition, the MBC came to 8 µM with Salmonella typhimurium and 4 µM in the series on Escherichia coli [8]. Also, the Activity in [14] lay in the range of 216 to 220 nm; in series [15], 208 to 222 nm.

The values are drawn from ChEMBL document CHEMBL4350958, “Rational Design of Short Peptide Variants by Using Kunitzin-RE, an Amphibian-Derived Bioactivity Peptide, for Acquired Potent Broad-Spectrum Antimicrobial and Improved Therapeutic Potential of Commensalism Coinfection of Pathogens” (J Med Chem, 2019).
